Screening results: PubChem BioAssay, Johns Hopkins Ion Channel Center
Sampled rows, rich in hits. Any-hit rate of the full collection: about 3.5%.
RGS4 act: RGS4 potentiation or activation. AID 463111. B-score at 10 µM. HEK293 M3R/inducible RGS4, carbachol calcium flux Fluo4; stronger effect = lower value. hit rate 0.92% among 310,000;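 active means B-score of the integrated calcium signal more than 4 SD below the library mean, with starting fluorescence not abnormally high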;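 further: negative B-score means reduced calcium response which marks RGS4 activation or potentiation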
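Material: Inducible-RGS4 HEK293 cells carrying M3 receptor; also added: carbachol at ECmax as muscarinic agonist stimulus; incubation: compound preincubation 20 min at room temperature before agonist; signal: Fluo4-AM (2 µM) calcium-flux fluorescence, kinetic read; measure: integrated calcium ratio converted to B score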
RGS4 block: human RGS4 inhibition | B-score at 10 µM | AID 463165 | P49798 | HEK293 M3R/RGS4 inducible, Fluo-4 calcium flux; stronger effect = higher value; triggered by carbachol at its EC20 | hit rate 0.45% among 310,000;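 active means B-score, a plate-corrected calcium signal, over three deviations above library mean, with baseline fluorescence within five deviations of library mean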;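 further: RGS4 expression induced by doxycycline in cells with stable M3 receptor; B-score is computed from the integrated fluorescence ratio over baseline after carbachol; higher B-score means a larger calcium signal and so more RGS4 inhibition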
Target sequence (P49798 whole entry, looked up): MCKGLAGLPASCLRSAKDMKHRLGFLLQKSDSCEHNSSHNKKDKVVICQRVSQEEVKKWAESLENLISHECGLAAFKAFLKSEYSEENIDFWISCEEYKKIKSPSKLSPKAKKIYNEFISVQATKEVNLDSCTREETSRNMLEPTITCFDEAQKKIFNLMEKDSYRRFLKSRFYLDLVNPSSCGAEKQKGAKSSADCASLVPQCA
MrgX1 allo act: allosterically activates human MrgX1 receptor signaling. hit rate 0.63% among 310,000. Q96LB2. B-score at 10 µM. MrgX1-HEK293, Fluo-4 calcium flux, FDSS; stronger effect = higher value;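 active means plate-corrected calcium response at least 3 library SD above typical, normal starting fluorescence, not activating the receptor alone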;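 further: compound read alongside a low EC10 to EC30 dose of BAM8-22 agonist; peak minus trough fluorescence over baseline measured at the second addition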
Target sequence (Q96LB2 whole entry, looked up): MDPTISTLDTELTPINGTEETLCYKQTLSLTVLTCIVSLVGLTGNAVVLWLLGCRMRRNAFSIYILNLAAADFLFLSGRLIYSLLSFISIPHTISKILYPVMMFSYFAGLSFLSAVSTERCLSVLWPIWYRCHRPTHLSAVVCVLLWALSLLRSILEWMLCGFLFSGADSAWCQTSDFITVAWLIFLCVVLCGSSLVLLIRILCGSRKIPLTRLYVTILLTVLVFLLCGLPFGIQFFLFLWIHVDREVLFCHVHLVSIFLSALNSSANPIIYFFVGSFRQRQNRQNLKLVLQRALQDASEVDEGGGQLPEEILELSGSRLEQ
MrgX1 antag: antagonists of human MrgX1 receptor | B-score at 10 µM | MRGX1-HEK293 calcium flux, Fluo-4, BAM8-22 antagonism; stronger effect = lower value | AID 588676 | Q96LB2 | hit rate 1.3% among 310,000;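 active means calcium-response B-score plate-corrected more than 3 library SD below zero, starting fluorescence within 5 deviations, no agonist response on first addition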;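 further: peak minus trough fluorescence over baseline after final BAM8-22 challenge near maximal dose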
MrgX1 agonist: activates human MrgX1 receptor signaling; hit rate 0.44% among 310,000; MrgX1-HEK293 cells, Fluo-4 calcium fluorescence, agonist mode; stronger effect = higher value; B-score at 10 µM; Q96LB2;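 active means calcium response B-score plate-corrected fluorescence ratio at least 3 library SD, with starting fluorescence B-score inside 5 SD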
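Test system: HEK293 cells stably expressing human MrgX1 receptor; amount: 15,000 cells per well; doses: compound delivered in addition one of three; times: overnight plating before 1 h dye loading; detection: Fluo-4 NW calcium-flux fluorescence, kinetic read; read-out basis: B-scored fluorescence response ratio; controls: positive and negative controls per plate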
Numbers without * were called inactive.

Results for O=C1N/C(=C\c2ccc(O)cc2)C(=O)c2ccccc21 ?
RGS4 act: inactive; RGS4 block: inactive; MrgX1 allo act: inactive; MrgX1 antag: inactive; MrgX1 agonist: 40*

Results for CCN(CC)C(=O)c1c2c(nc3ccccc13)-c1ccccc1CC2 ?
RGS4 act: -7*; RGS4 block: inactive; MrgX1 allo act: inactive; MrgX1 antag: inactive; MrgX1 agonist: inactive

How did CC(=O)c1ccc(OC(=O)c2ccc(-n3nc(C)cc3C)cc2)cc1 do in these assays?
RGS4 act: inactive; RGS4 block: inactive; MrgX1 allo act: inactive; MrgX1 antag: inactive; MrgX1 agonist: inactive

Results for Cc1ccccc1NC(=O)/C(=C/c1ccccc1)c1ccccc1 ?
RGS4 act: inactive; RGS4 block: inactive; MrgX1 allo act: 8.1*; MrgX1 antag: inactive; MrgX1 agonist: inactive

How did CC(C)N1CCc2c(sc(NC(=O)c3cc(-c4cccs4)nc4ccccc34)c2C(N)=O)C1 do in these assays?
RGS4 act: -11*; RGS4 block: inactive; MrgX1 allo act: inactive; MrgX1 antag: inactive; MrgX1 agonist: inactive

How did Cc1ccc(N2CN(Cc3cccnc3)CNC2=S)c(C)c1 do in these assays?
RGS4 act: inactive; RGS4 block: inactive; MrgX1 allo act: inactive; MrgX1 antag: inactive; MrgX1 agonist: inactive

Results for Cn1c(CNC(=O)CCNC(=O)c2ccc(F)c(F)c2)cc(=O)n(C)c1=O ?
RGS4 act: inactive; RGS4 block: inactive; MrgX1 allo act: inactive; MrgX1 antag: inactive; MrgX1 agonist: inactive

How did Cc1cccn2c(=O)nc(SCC(=O)NC3CCCC3)nc12 do in these assays?
RGS4 act: inactive; RGS4 block: inactive; MrgX1 allo act: inactive; MrgX1 antag: inactive; MrgX1 agonist: inactive

What do the screens show for `CCCCCCSc1cc(-c2nc3cnccn3c2NCc2ccccc2)ccc1OC`?
RGS4 act: -9.7*; RGS4 block: inactive; MrgX1 allo act: inactive; MrgX1 antag: inactive; MrgX1 agonist: inactive

How did Cc1c(C(=O)Nc2ccc(Cl)cc2)c2ccccn2c1C(=O)c1ccc([N+](=O)[O-])cc1 do in these assays?
RGS4 act: -8.2*; RGS4 block: inactive; MrgX1 allo act: inactive; MrgX1 antag: inactive; MrgX1 agonist: inactive

Results for NC(N)=N/N=C/c1ccc(Cl)c(Cl)c1 ?
RGS4 act: inactive; RGS4 block: inactive; MrgX1 allo act: inactive; MrgX1 antag: inactive; MrgX1 agonist: 31*

What do the screens show for `COc1ccccc1NS(=O)(=O)c1ccc(NC(=O)c2[nH]nc(OC)c2[N+](=O)[O-])cc1`?
RGS4 act: inactive; RGS4 block: inactive; MrgX1 allo act: inactive; MrgX1 antag: inactive; MrgX1 agonist: inactive

How did CCOC(=O)N1CCN(S(=O)(=O)c2ccc(C(=O)Nc3ccc4c(c3)C(=O)NC4=O)cc2)CC1 do in these assays?
RGS4 act: inactive; RGS4 block: inactive; MrgX1 allo act: inactive; MrgX1 antag: inactive; MrgX1 agonist: inactive

How did CCOC1OC(=O)C(Cl)=C1Nc1cc(C)ccc1C (configuration not stated) do in these assays?
RGS4 act: inactive; RGS4 block: inactive; MrgX1 allo act: inactive; MrgX1 antag: inactive; MrgX1 agonist: inactive

What do the screens show for `COc1cccc(C2=CC(c3ccccc3)n3ncnc3N2)c1` (configuration not stated)?
RGS4 act: inactive; RGS4 block: inactive; MrgX1 allo act: 15*; MrgX1 antag: inactive; MrgX1 agonist: inactive

What do the screens show for `Clc1cccc(NCc2nnc(SCc3ccc(Cl)cc3Cl)o2)c1`?
RGS4 act: -8.6*; RGS4 block: inactive; MrgX1 allo act: inactive; MrgX1 antag: inactive; MrgX1 agonist: inactive

What do the screens show for `OCC1(Cc2ccccc2)CCCN(Cc2ccc(-c3ccco3)cc2)C1` (configuration not stated)?
RGS4 act: inactive; RGS4 block: inactive; MrgX1 allo act: inactive; MrgX1 antag: inactive; MrgX1 agonist: inactive

Results for CCCNC(=O)Cn1c(=O)/c(=C\c2ccc(-c3ccc([N+](=O)[O-])cc3)o2)s/c1=C\C(=O)C(C)(C)C ?
RGS4 act: inactive; RGS4 block: inactive; MrgX1 allo act: inactive; MrgX1 antag: -9.5*; MrgX1 agonist: inactive

How did Cc1cc(NC(=O)CSc2nnc(N)s2)c([N+](=O)[O-])cc1C do in these assays?
RGS4 act: inactive; RGS4 block: inactive; MrgX1 allo act: inactive; MrgX1 antag: -7*; MrgX1 agonist: inactive

How did COc1ccc(C(=O)N2CCN(C(C)=O)CC2)cc1S(=O)(=O)N1CCOCC1 do in these assays?
RGS4 act: inactive; RGS4 block: inactive; MrgX1 allo act: inactive; MrgX1 antag: inactive; MrgX1 agonist: inactive

How did O=C(NCc1ccccc1Cl)c1ccccc1Oc1ccccc1 do in these assays?
RGS4 act: inactive; RGS4 block: inactive; MrgX1 allo act: inactive; MrgX1 antag: inactive; MrgX1 agonist: inactive

What do the screens show for `N#CC1=C(N)Oc2cc(O)ccc2C1c1ccccc1` (configuration not stated)?
RGS4 act: inactive; RGS4 block: inactive; MrgX1 allo act: inactive; MrgX1 antag: inactive; MrgX1 agonist: inactive

What do the screens show for `CCOC(=O)N1CCC(N2C(=O)c3ccccc3C2Nc2ccc(S(=O)(=O)N(CC)CC)cc2)CC1` (configuration not stated)?
RGS4 act: inactive; RGS4 block: inactive; MrgX1 allo act: inactive; MrgX1 antag: inactive; MrgX1 agonist: inactive

What do the screens show for `O=C(CCNC(=O)c1ccc(Br)cc1)Nc1ncccc1O`?
RGS4 act: inactive; RGS4 block: inactive; MrgX1 allo act: inactive; MrgX1 antag: inactive; MrgX1 agonist: inactive

What do the screens show for `Cc1c(C(=O)C(=O)N2CCCc3ccccc32)c2ccccc2n1C`?
RGS4 act: inactive; RGS4 block: inactive; MrgX1 allo act: inactive; MrgX1 antag: inactive; MrgX1 agonist: inactive

How did CN(c1ncnc(N)c1[N+](=O)[O-])C1CCCCC1 do in these assays?
RGS4 act: inactive; RGS4 block: inactive; MrgX1 allo act: inactive; MrgX1 antag: inactive; MrgX1 agonist: 27*

Results for O=C1C2C3C=CC(CO)(O3)C2C(=O)N1c1ccccc1-c1ccccc1 (configuration not stated) ?
MrgX1 allo act: inactive; MrgX1 antag: inactive; MrgX1 agonist: 34*

Results for Nc1ccc(O)c(-c2nc3ccccc3s2)c1 ?
RGS4 act: inactive; RGS4 block: inactive; MrgX1 allo act: inactive; MrgX1 antag: inactive; MrgX1 agonist: inactive

How did CN(C(=O)CNC(=O)c1ccc(Br)o1)C1CCCCC1 do in these assays?
RGS4 act: inactive; RGS4 block: inactive; MrgX1 allo act: inactive; MrgX1 antag: inactive; MrgX1 agonist: inactive

Results for Cc1[nH]n(-c2ccccc2)c(=O)c1C(c1ccc(O)c([N+](=O)[O-])c1)c1c(C)[nH]n(-c2ccccc2)c1=O ?
RGS4 act: inactive; RGS4 block: 5.1*; MrgX1 allo act: inactive; MrgX1 antag: inactive; MrgX1 agonist: inactive
